Test results published in paper PMC9306447 (Clinical Cancer Research, 2022).
Where “and” joins values, the source holds several entries; their conditions need not be identical. Identical values can stand only once. Like-named read-outs stand apart in the source and are kept apart here.

Assays:
[1] = Steady-state plasma PK of total and unbound ceritinib; type: in vivo, human; conditions: for Css,max / Tss,max: plasma
[2] = Fraction unbound in brain tumor tissue by equilibrium dialysis; type: in vitro ADME, human; conditions: for Fraction unbound EN: enhancing tumor tissue; for Fraction unbound NE: nonenhancing tumor tissue
Procedure, shortened: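 Patients with brain metastasis or recurrent glioblastoma took the test compound orally for 10 days: 750 mg/day fasted or 450 mg/day with food. Tumor was resected 2 to 4, 6 to 8 or 23 to 25 h after the 10th dose. Regions were gadolinium-enhancing or, for glioblastoma, also nonenhancing, defined by preoperative MRI and intraoperative neuronavigation. Fraction unbound was measured by equilibrium dialysis, with total drug by LC-MS/MS.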

IGF1R = conditions: read-out: biochemical IC50; cited from earlier work
[3] = daily dose; cited from earlier work
[4] = Ceritinib concentrations in brain tumor and CSF and extent of CNS penetration; type: in vivo, human; conditions: for Total drug tumor conc. EN / Unbound drug tumor conc. EN: enhancing tumor; for Total drug tumor conc. NE / Unbound drug tumor conc. NE: nonenhancing tumor
[5] = Clinical safety, adverse events graded by CTCAE; type: in vivo, human; conditions: 10 patients
human plasma proteins = assay: Fraction unbound in plasma by equilibrium dialysis; type: in vitro ADME; conditions: patient plasma; median and range
Procedure, shortened: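 Patient plasma came from subjects dosed orally with the test compound for 10 days (750 mg/day fasted or 450 mg/day fed). Blood was sampled on day 9 and intraoperatively, centrifuged at 4°C, 1,500 g for 10 min, and the plasma stored at −80°C. Fraction unbound was measured by equilibrium dialysis; unbound concentration is total concentration (LC-MS/MS) times fraction unbound.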

FAK = conditions: read-out: biochemical IC50; cited from earlier work
[6] = test system: ALK(+) NSCLC brain metastases; conditions: ASCEND-1, cited from earlier work
[7] = test system: ALK(+) NSCLC with brain metastases; conditions: across all four arms of ASCEND-7; cited from earlier work
[8] = total ceritinib, arithmetic mean of 10 patients (750 or 450 mg/day)
[9] = total ceritinib, geometric mean of 10 patients (750 or 450 mg/day)
[10] = unbound ceritinib, arithmetic mean of 10 patients (750 or 450 mg/day)
[11] = unbound ceritinib, geometric mean of 10 patients (750 or 450 mg/day)
[12] = individual patients 7, 9, 13 (resection 6–8 h)
[13] = individual patients 8, 14 (resection 23–25 h)
[14] = median (range given) of patients
[15] = mean of patients, all time points
[16] = median of patients, all time points
[17] = individual patients 7, 9, 13, 6–8 h after 10th dose, 450 mg/day
[18] = individual patients 8, 14, 23–25 h after 10th dose, 450 mg/day
[19] = individual patients 5, 11, 2–4 h after 10th dose, 450 mg/day

## Cc1cc(Nc2ncc(Cl)c(Nc3ccccc3S(=O)(=O)C(C)C)n2)c(OC(C)C)cc1C1CCNCC1 [ceritinib, 5-chloro-N2-(2-isopropoxy-5-methyl-4-(piperidin-4-yl)phenyl)-N4-(2-(isopropylsufonyl)phenyl)pyrimidine-2,4-diamine]
[1]; [8]
  Css,max: 1279 nM
  Tss,max: 6.1 h
  CL/F: 42.5 L/h
[1]; [9]
  Css,max: 1230 nM
  Tss,max: 5.9 h
[1]; total ceritinib, geometric mean
  fluctuation between steady-state peak and trough plasma concentrations: 1.4 fold
[1]; total ceritinib, individual patients 1-3 (brain metastases), 750 mg/day fasted
  CL/F: 29.8 L/h and 66.9 L/h and 54.6 L/h
[1]; total ceritinib, individual patients 5-14 (glioblastoma), 450 mg/day with food
  CL/F: 35.9 L/h and 39.8 L/h and 34.1 L/h and 34.7 L/h and 40.8 L/h and 37.8 L/h and 50.1 L/h
[1]; [10]
  Css,max: 19 nM
  Tss,max: 9.3 h
[1]; [11]
  Css,max: 15 nM
  Tss,max: 7.0 h
[2]; individual patients 1, 2, 3, 5, 11 (resection 2–4 h)
  Fraction unbound EN: 1.618% and 0.039% and 0.047% and 0.056%
[2]; [12]
  Fraction unbound EN: 0.006% and 0.153% and 0.030%
  Fraction unbound NE: 0.006% and 0.163% and 0.030%
[2]; [13]
  Fraction unbound EN: 0.298% and 0.144%
  Fraction unbound NE: 0.090% and 0.213%
[2]; [14]
  Fraction unbound EN: 0.006%–1.6% and 0.051%
  Fraction unbound NE: 0.045% and 0.006%–0.21%
[2]; individual patients 5, 11 (resection 2–4 h)
  Fraction unbound NE: 0.045% and 0.006%
[2]; patient 1, breast cancer brain metastasis
  fraction unbound in the tumor relative to the median value: approximately 30 fold
IGF1R
  IC50: 8 nM
[3]
  maximally tolerated dose (MTD): 750 mg
[4]; individual patient 14, 23–25 h after 10th dose, 450 mg/day
  CSF concentration: 0.015 µM
[4]; individual patients 7, 13, 6–8 h after 10th dose, 450 mg/day
  CSF concentration: 0.003 µM and 0.015 µM
[4]; [15]
  CSF concentration: 0.022 µM
  Total drug tumor conc. EN: 46.954 nmol/mg
  Unbound drug tumor conc. EN: 0.117 nmol/mg
  Total drug tumor conc. NE: 9.674 nmol/mg
  Unbound drug tumor conc. NE: 0.008 nmol/mg
[4]; [16]
  CSF concentration: 0.012 µM
  Total drug tumor conc. EN: 36.100 nmol/mg
  Unbound drug tumor conc. EN: 0.048 nmol/mg
  Total drug tumor conc. NE: 2.771 nmol/mg
  Unbound drug tumor conc. NE: 0.006 nmol/mg
[4]; [17]
  Total drug tumor conc. EN: 17.770 nmol/mg and 28.484 nmol/mg and 58.893 nmol/mg
  Unbound drug tumor conc. EN: 0.001 nmol/mg and 0.043 nmol/mg and 0.018 nmol/mg
[4]; [18]
  Total drug tumor conc. EN: 18.340 nmol/mg and 43.715 nmol/mg
  Unbound drug tumor conc. EN: 0.055 nmol/mg and 0.063 nmol/mg
[4]; median
  unbound concentration in enhancing tumor: 48 nM
  unbound concentration in nonenhancing tumor: 6 nM
[4]; [19]
  Total drug tumor conc. NE: 36.351 nmol/mg and 1.259 nmol/mg
  Unbound drug tumor conc. NE: 0.017 nmol/mg and BLQ
[5]; 10-day presurgical course
  tolerability of presurgical ceritinib: well tolerated
[5]; CTCAE 4.0
  severity of toxicities at least possibly related to ceritinib: minor (CTCAE 4.0 grades 1 and 2)
Human plasma proteins
  fraction unbound in human plasma: 1.4% and 0.6%–2.6%
FAK
  IC50: 30 nM
[6]; ALKi-naïve patients (15/19)
  intracranial disease control rate: 78.9%
[6]; ALKi-pretreated patients (49/75)
  intracranial disease control rate: 65.3%
[7]
  disease control rate (DCR), intracranial: High disease control rate
